Measurements taken from the EternaBench riboswitch data.

Tests used:
[1] = test system: MS2 coat protein; test: apparent Kd, MS2 coat protein; higher = weaker binding; RNA-MaP array
Outline: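 Sequenced DNA templates on an Illumina sequencing chip were transcribed into the designed RNAs. These were incubated at room temperature in Tris-HCl pH 7.5 buffer containing KCl, MgCl2, BSA, DTT, tRNA and Tween20 with fluorescently labeled MS2 coat protein at 1.5 nM to 3 μM, with or without input ligand. Apparent Kd is the median of binding-curve fits per cluster, and designs with fewer than 10 clusters measured were excluded.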

[2] = test system: MS2 coat protein; test: apparent Kd, MS2 coat protein; higher = weaker binding; RNA-MaP array; FMN 200 µM where present
Outline: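 The titrant was SNAP-549-labelled MS2 coat protein, run from 0.7 or 1.5 nM in doubling steps to 3 µM. It was applied to designs transcribed by stalled E. coli RNA polymerase on Illumina sequencing-chip clusters, without ligand first and then with constant ligand, in 100 mM Tris-HCl pH 7.5, 80 mM KCl, 4 mM MgCl2, BSA, DTT, yeast tRNA and Tween-20. The apparent Kd is the median of filtered per-cluster binding-curve fits, with green signal normalised to red-channel RNA signal and control-cluster median Fmax.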

[3] = designed as: OFF switch for flavin mononucleotide, no ligand
[4] = ligand present: flavin mononucleotide, designed as: OFF switch for flavin mononucleotide
[5] = designed as: OFF switch for theophylline, no ligand
[6] = ligand present: theophylline, designed as: OFF switch for theophylline
[7] = designed as: ON switch for flavin mononucleotide, no ligand
[8] = ligand present: flavin mononucleotide, designed as: ON switch for flavin mononucleotide
[9] = designed as: ON switch for theophylline, no ligand
[10] = ligand present: theophylline, designed as: ON switch for theophylline

AAAAUUCUAGUGAGGAUAUGGUACGUUGUAGUAAGCCAGAAGGCACAUGAGGAUCACCCAUGUAUAAUGGACGA
apparent Kd [1, 3]: 31.1 nM
apparent Kd [1, 4]: 148 nM

AAACAAGUAGGAUAUACAUGAGGAUCACCCAUGUAUUGUGAGGAUAGUACUGUACCAUGUAGAAGGACUCCGGA
apparent Kd [1, 3]: 10.7 nM
apparent Kd [1, 4]: 9.12 nM

AAAGAUUCCUGAACGCCGCAUACCGAUGAUACCAGCCAACGGAAAGGCCCUUGGCAGCAUUAAACAUGAGGAUCACCCAUGUCUA
apparent Kd [1, 5]: 11.8 nM
apparent Kd [1, 6]: 13.9 nM

AAGACGGUUCAGAAGGUCUCUAAGCAGGUUACAGAAGGAUAUGAUGCGGACACAUGAGGAUCACCCAUGUUCUAGGGUACCCUA
apparent Kd [1, 7]: 22.1 nM
apparent Kd [1, 8]: 19 nM

AAUAAGAAAGGAUAUACAGAGGAUAAACUAAUAAAUAAAGGACAUGAGGAUCACCCAUGUAGAAGGUUCAAAAU
apparent Kd [1, 3]: 11.9 nM
apparent Kd [1, 4]: 11.7 nM

AAUAUUAACGUCAGGAUAUGCCAUUCCCGUUGGCGGCAGAAGGGACAUGAGGAUCACCCAUGUGAAAACGUCAC
apparent Kd [1, 3]: 16.9 nM
apparent Kd [1, 4]: 25.6 nM

AAUGGACGAGGAUAUACAUGAGGAUCACCCAUGUCACAGUGGGCUCACCGUUCGGGUAGUAGAAGGCGUUUCUA
apparent Kd [1, 3]: 107 nM
apparent Kd [1, 4]: 282 nM

AAUGUACAUGAGGAUCACCCAUGUCGUCUACUUAGAGGAUAUGAUUGGUUACCCAGCUGAUCAGAAGGCUACCGUC
apparent Kd [1, 7]: 14.1 nM
apparent Kd [1, 8]: 11.9 nM

ACCAGUAAAUAGCAAUCACAUGAGGAUCACCCAUGUACUGACAAGGAUAUAGUCUAAGAAUAGUGCUAGAAGGUGUUUCCCUAA
apparent Kd [1, 7]: 168 nM
apparent Kd [1, 8]: 101 nM

ACCCUCUAUGAGAAGGAGAGCUUCGCUAGUUAUCUAGGAUAUCACGGAGGACCACUGACACUCCGACAUGAGGAUCACCCAUGU
apparent Kd [1, 7]: 16.5 nM
apparent Kd [1, 8]: 13.9 nM

ACCGAGGCAAUGGAUACCAGUGCGCCACAAUCGUGCUUCAACAUGAGGAUCACCCAUGUGCACCCUUGGCAGCCAACGGGCUCAU
apparent Kd [1, 5]: 21.9 nM
apparent Kd [1, 6]: 19.9 nM

ACCUGGCGGCAGAAGGCCCGCGAUUAACGUAAGGGAGGAUAUGCAUUGUGCGGUGGGACAUGAGGAUCACCCAUGUGCAGCCAG
apparent Kd [1, 3]: 672 nM
apparent Kd [1, 4]: 409 nM

AGACAUGAGGAUCACCCAUGUUUGUGUAUCUGACCGCGCACUAGAAGGGAUUGGACAACUUACUAUCAGGAUAUAGACAACGGU
apparent Kd [1, 7]: 8.4 nM
apparent Kd [1, 8]: 6.95 nM

AGAUUUUGCCAAGGAUAUUCGAUGCAUCAUGACAUGAGGAUCACCCAUGUAUAACGACUUGGGCUGAAGAAGGUGGACCAAGCU
apparent Kd [1, 3]: 11.8 nM
apparent Kd [1, 4]: 12 nM

AGCAUCGCAGGAUAUACAUGAGGAUCACCCAUGUAAAAUAACAAACUUGAACCUGCAAGUAGAAGGGCGUAACG
apparent Kd [1, 3]: 8.31 nM
apparent Kd [1, 4]: 7.87 nM

AGCCUGGAAGCAGGAUAUGGGAUACAUGAGGAUCACCCAUGUAAGAUAAUAGGGCAACGAAGAAGCCAGAAGGGCUCGAGGUAA
apparent Kd [1, 7]: 16.2 nM
apparent Kd [1, 8]: 13.1 nM

AGCUCGACUCGCAGCUGGAUGCCCGCUUGCCGAGGACCGGUACGGCCGCCACUCGUCACUCGACAUGAGGAUCACCCAUGUGAUA
apparent Kd ([1]; designed as: OFF switch for tryptophan, no ligand): 88.3 nM
apparent Kd ([1]; ligand present: tryptophan, designed as: OFF switch for tryptophan): 45.6 nM

AGGUCGAAACUAGGAUAUCUUCACUAUGUCAGAAGAGAAGGAGUAGAGCAUGACAGUGAUAGUACAUGAGGAUCACCCAUGUUA
apparent Kd [1, 3]: 18.8 nM
apparent Kd [1, 4]: 15.7 nM

AGGUGCAUCAAGAAGGAUGACAUGAGGAUCACCCAUGUACAAAAGGCGCGAUUUACAAAUCGUACAUAGGAUAUUGUGCAUGUU
apparent Kd [1, 7]: 71.2 nM
apparent Kd [1, 8]: 24.6 nM

AGUACAAUAUUAGGAUAUUGACAAAACAUGAGGAUCACCCAUGUAAGGCAAGUGCAAGGGAGAGUCAAGAAGGAAAACUGAGUU
apparent Kd [1, 7]: 38.4 nM
apparent Kd [1, 8]: 30 nM

AGUGCUACGUGUAAUCAAAGAGAACCAGAUACCAGAUUAGCAUACAUCCCUUGGCAGCUGCAUACAUGAGGAUCACCCAUGUCAG
apparent Kd [1, 5]: 37.2 nM
apparent Kd [1, 6]: 39.1 nM

AGUGGGUAUGGGCAGGAUAUACGUCGGGCGACAUGAGGAUCACCCAUGUUGGGCGGUGAAGUUGAGUAGAAGGGCCUCCGCCCGAA
apparent Kd [1, 7]: 54.6 nM
apparent Kd [1, 8]: 12.1 nM

AGUGUAUACAAGAAGGAACAUGGACUAGGAUUGUUAGGAUAUUGCAUAAACAUGAGGAUCACCCAUGUGCGACACGCCCACAUC
apparent Kd [1, 7]: 35.4 nM
apparent Kd [1, 8]: 21.7 nM

AUAAAACUAAUACAUGAGGAUCACCCAUGUGAAACACAUACGAGAAGGGCGACAGUCUCAUACACGCAGGAUAUCGGCUAAACG
apparent Kd [1, 7]: 10.8 nM
apparent Kd [1, 8]: 9.95 nM

AUAACACAUGAGGAUCACCCAUGUAAGGAUACCAGUUUCUGAUUAAACCCUUGGCAGCCUAGAGAUAGUCAUGUAAUAACGGCGA
apparent Kd [1, 9]: 11.9 nM
apparent Kd [1, 10]: 19 nM

AUACCAACGGUCAGGAUAUAGGUAACAAGGAAAGACUAGAAGGGACAUGAGGAUCACCCAUGUUUUAACAUGAU
apparent Kd [1, 3]: 7.28 nM
apparent Kd [1, 4]: 6.89 nM

AUAGUGCGGCUGAAGGAUAUGGAACCCGCGACAUGAGGAUCACCCAUGUACUUAAGCGACAUUUGCCAGAAGGUCAAGCAUUCCAU
apparent Kd [1, 7]: 13.3 nM
apparent Kd [1, 8]: 11.2 nM

AUCAAGUCAGGAUAUGAACUAAAGAUGGAAAACGUAGCAAAACAGAAGGGACAUGAGGAUCACCCAUGUGGAAG
apparent Kd [1, 3]: 19.9 nM
apparent Kd [1, 4]: 17 nM

AUCAAUGAUCGACAUGAGGAUCACCCAUGUGCUUGGCGACUAAGAAGGGCCAGGCCACCAAGGCGGCAGGAUAUUAGUAGGACC
apparent Kd [1, 3]: 84.2 nM
apparent Kd [1, 4]: 24.3 nM

AUCACCUUCAAGAAGGUCCCAUACAUGAGGAUCACCCAUGUAAACAAAAUAAUAUGAAAUAAAAGGAAGGAUAUUGAACCAUGA
apparent Kd [1, 7]: 55.1 nM
apparent Kd [1, 8]: 30.3 nM

AUCAUAAGAGUAGGAUAUCGACAUGAGGAUCACCCAUGUACCUUGGAUGACCGCUAAUGGUUUAUCGAGAAGGACUUUUCCUCC
apparent Kd [1, 3]: 8.2 nM
apparent Kd [1, 4]: 10.2 nM

AUCGCAGAUGUAAGGAUAUUAGUGUAGCAACGGUCAAAGAAGGAACAUGAGGAUCACCCAUGUGGUAGAUAAAU
apparent Kd [1, 3]: 19 nM
apparent Kd [1, 4]: 15.2 nM

AUGGAACAUGAGGAUCACCCAUGUGAUGAUACCAGAUUAACGCUUAUCCCUUGGCAGCAUGUCCGCCCUCAACCUGUGGCGUAUU
apparent Kd [1, 9]: 22.2 nM
apparent Kd [1, 10]: 26.1 nM

AUGGAACAUGAGGAUCACCCAUGUUAGGAUAUCGGCGAAGGGAGUUUUAUACUCACUGCGAGAAGGAACGUGAC
apparent Kd [1, 3]: 25.2 nM
apparent Kd [1, 4]: 18.7 nM

AUGUAGAAUCUAGGAUAUGCGAGAAACUGCGAAGCAGAAGGAGACUUGUACAUGAGGAUCACCCAUGUCCCGGGCGUCCCAACU
apparent Kd [1, 3]: 17.7 nM
apparent Kd [1, 4]: 24.2 nM

AUUAACUGGUAAGAUACCAGAGUCGGGAUCUACAUGAGGAUCACCCAUGUUCUAAAGUCGCUCCCUUGGCAGCUUCAAUGAGUCG
apparent Kd [1, 9]: 35.3 nM
apparent Kd [1, 10]: 36 nM

AUUGUGUAAGGAUAUUAUAGAAGAGGUAGGCAACUUCUGAAUAAGAAGGUACAUGAGGAUCACCCAUGUUCAAU
apparent Kd [1, 3]: 11.7 nM
apparent Kd [1, 4]: 12.1 nM

UUUUAGAUCCGAGGAUAUACAAUCCGGAAACGGUACAUGAGGAUCACCCAUGUAGAAGGCGGAUCUACAGGUACUAAAGUAUUU
apparent Kd [2, 3]: 10 nM
apparent Kd [2, 4]: 8.84 nM

UUUUCGAACCGAGGAUAUCCUUAUAAGAAACAUGAGGAUCACCCAUGUAAAGGGAAUUAUUUGAAGGAGAAGGCGGAUUUUGUU
apparent Kd [2, 7]: 50.1 nM
apparent Kd [2, 8]: 32 nM

UUUUCUUUUGUGAGGAUAUACUUCUUUUUUUUUUUGUAGAAGGCACAUGAGGAUCACCCAUGUUUUCUUUUCUG
apparent Kd [2, 3]: 18.9 nM
apparent Kd [2, 4]: 21.8 nM

UUUUUACGAGGAUAUCGAUUGUGGUACAUGAGGAUCACCCAUGUAUGUGAUAUUGUAUUUCGAGAAGGCGUUCAGU
apparent Kd [2, 3]: 19.3 nM
apparent Kd [2, 4]: 17.8 nM

UUUUUACUUGCAGGAUAUGGAGACAUGAGGAUCACCCAUGUAUGAUAAGCUAAAUUAUGCUGUGGCCAGAAGGGUAUUAUUCUU
apparent Kd [2, 7]: 63.2 nM
apparent Kd [2, 8]: 57.4 nM

UUUUUGAAGCUUCGUUAAUACAGUUAGGAUAUGAGAGACAUGAGGAUCACCCAUGUGCAUGUUGAUUAGAAGGAACAACUAUCU
apparent Kd [2, 3]: 20.1 nM
apparent Kd [2, 4]: 17.4 nM

UUUUUGCUAUAUACAUGAGGAUCACCCAUGUCCACUGACAGACAGGAUAUCCUUAGAAACUAGCAGGAGAAGGGUCAGUCAUAC
apparent Kd [2, 7]: 487 nM
apparent Kd [2, 8]: 69 nM

UUUUUGUAAGAGAAGGAGGACUUCAUGAGGAUCACCCAUGUGUUAGUACUUAGGAUAUUUGACAACAUGAGGAUCACCCAUGUC
apparent Kd [2, 7]: 72 nM
apparent Kd [2, 8]: 70.1 nM

UUUUUGUCAGGAUAUACGUAGUAGAACAAUAGUACUACUACGUAGAAGGGACAUGAGGAUCACCCAUGUUCCUC
apparent Kd [2, 3]: 14.8 nM
apparent Kd [2, 4]: 30.9 nM

UUUUUGUCAGGAUAUCCACCCACCACCUUCGGGUGGUGGGUGGAGAAGGGACAUGAGGAUCACCCAUGUAGUUU
apparent Kd [2, 3]: 74.6 nM
apparent Kd [2, 4]: 221 nM

UUUUUGUGAGGAUAUACGUAGUAGAACAAUAGUACUACUACGUAGAAGGCACAUGAGGAUCACCCAUGUUCCUC
apparent Kd [2, 3]: 47.6 nM
apparent Kd [2, 4]: 339 nM

UUUUUGUGAGGAUAUCAGUAGUAAAAAAAUAAAAUUACUACUGAGAAGGCACAUGAGGAUCACCCAUGUUUUUC
apparent Kd [2, 3]: 38.2 nM
apparent Kd [2, 4]: 117 nM

UUUUUGUGAGGAUAUCAGUAGUAAAAUAAAUAAAUUACUACUGAGAAGGCACAUGAGGAUCACCCAUGUUCCUU
apparent Kd [2, 3]: 14 nM
apparent Kd [2, 4]: 30.3 nM

UUUUUGUGAGGAUAUGCAAUAUCUUCUAUUUAUUAUUAAUUGCAGAAGGCACAUGAGGAUCACCCAUGUAUUUU
apparent Kd [2, 3]: 19.2 nM
apparent Kd [2, 4]: 24.2 nM

UUUUUUUUACAGAAGGGAAUCAUGAUUUUUUGUUUUUACAUGAGGAUCACCCAUGUUUAUCUUUUUCAGGAUAUGUAUUUUUUU
apparent Kd [2, 7]: 61.3 nM
apparent Kd [2, 8]: 32 nM
